For test [1], the species on record is Rattus norvegicus. Nature of the test: Neuroprotective effect against ischemic injury with median effective concentration in rat. The format is functional. In a few lines: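 Cerebral ischemia was simulated in a cell culture model by exposing rat cortical cultures to potassium cyanide and 2-deoxyglucose. Neuroprotection against this injury was reported as a median effective concentration.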

A short description of test [2]: In vitro inhibition of N-acetyl-L-aspartyl-[3H]L-glutamate binding to Glutamate carboxypeptidase II. In a few lines:
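Purified recombinant GCP II was incubated with radiolabelled substrate N-acetyl-L-aspartyl-[3H]-L-glutamate, and inhibition was reported as IC50. Values are mean ± SD of at least triplicate experiments; where only two experiments were run, the value is the mean of the duplicates.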

Take `O=C(O)CC[C@H](CP(=O)(O)O)C(=O)O`: the EC50 (in general, the concentration that produces a half-maximal response) in test [1] came to 0.2 nM.
As for `O=C(O)CC[C@@H](CP(=O)(O)Cc1c(F)c(F)c(F)c(F)c1F)C(=O)O`, the IC50 – broadly, the concentration that inhibits the measured activity by half – in test [2] was found to be 1400 nM. The compound further displayed an EC50 in test [1] of 410 nM.
Compound `O=C(O)CC[C@@H](CP(=O)(O)O)C(=O)O` returned an EC50 in test [1] of 70 nM.
Take `O=C(O)CC[C@H](CP(=O)(O)Cc1c(F)c(F)c(F)c(F)c1F)C(=O)O`: the IC50 in test [2] is 34 nM. Further, the EC50 in test [1] turned out to be 4.1 nM.
As to `O=C(O)CCC(CP(=O)(O)O)C(=O)O` (centres undefined), the midpoint of the response in test [1], the EC50, lay at 1.2 nM. This counts as single-digit nanomolar.
`O=C(O)CCC(CCCS)C(=O)O` (racemic) came in with an EC50 in test [1] of 13 nM.
`O=C(O)CCC(CP(=O)(O)Cc1c(F)c(F)c(F)c(F)c1F)C(=O)O` (racemic) had an EC50 in test [1] of 9.5 nM.

The record behind these values is ChEMBL document CHEMBL1143563, “Enantiospecificity of glutamate carboxypeptidase II inhibition” (J Med Chem, 2005).
